{"source": "paper PMC3665005", "about": "(Gene therapy, 2012)", "tested_on": "luciferase expression in liver", "assay": "HD-stimulated expression after tail vein dosing, luciferase in liver by BLI", "assay_type": "in vivo, mice", "details": "HD-stimulation, 5 min delay, 1 μg pGL3, 0.8 nmol peptide", "outline": "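Albino ICR mice (three per group) received polyplex (1 μg pGL3, 0.8 nmol PEGylated peptide) in 50 μl HBM (5 mM Hepes, 0.27 M mannitol, pH 7.4) by tail vein. Saline at 9 wt/vol% body weight (1.8-2.25 ml) was given by tail vein over 5 sec. At 24 hrs, liver BLI under 3% isofluorane, 5 min after i.p. D-luciferin (2.4 mg). Mean and standard deviation reported.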"}
{"substance": "(Acr-DLys4)3-Acr-DLys-Cys-PEG [4D]", "values": [{"measurement": "fold lower gene transfer relative to peptide 4 polyplexes", "result": 5, "unit": "fold"}]}
{"substance": "(Acr-DLys)3-Acr-DLys-Cys-PEG [1D]", "values": [{"measurement": "gene transfer compared with peptide 1 polyplexes (in words)", "result": "equivalent"}]}
